Screening results: PubChem BioAssay, several laboratories
Rows were chosen to be rich in hits. Some 3.7% of all compounds tested hit in one or more screens of this group.
EBV gp42 block – EBV gp42 inhibition | 220,000 tested, 0.42% active | Fluorescence polarization binding assay, mP read-out | AID 1085 | inhibition, % (tested at 21.74 µM); in the data active means inhibition above about 50%
14-3-3 Bad PPI – disrupts binding of bovine 14-3-3 zeta to phospho-Bad peptide. P63103. TR-FRET 14-3-3zeta/Dy647-pBad peptide displacement, 1 h. inhibition, % at 21.7 µM. 220,000 tested, 0.71% active. AID 781;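 active means inhibition above about 70%, limit read from the data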;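 further: 0% = full 14-3-3 plus peptide FRET controls and 100% = background without 14-3-3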
eIF4E 4G PPI – eIF4E/eIF4G interaction inhibition in translation initiation | TR-FRET eIF4E-eIF4GI(517-606) binding, 2 h | inhibition, % at 21.7 µM | 220,000 tested, 0.37% active | AID 782;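 further: 0% = full FRET control wells and 100% = background wells lacking eIF4GI fragment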
WT yeast gro inh – growth inhibition of WT yeast, mitochondrial fusion screen; inhibition, % at 10 µM; mitochondrial fusion phenotypic screen, WT strain; 190,000 tested, 2.1% active; in the data active means inhibition above about 58%; tested in S. cerevisiae
RBBP9 inh – human RBBP9 hydrolase inhibition; recombinant RBBP9, FP-Rh probe fluorescence polarization; O75884; inhibition, % at 7.94 µM; 220,000 tested, 0.2% active;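 active means inhibition above the campaign mean of all tested compounds plus 3 SD, cut at about 14% in these data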;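 further: plate controls were DMSO wells with RBBP9 for no effect and wells lacking RBBP9 protein for full effect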
Target sequence (O75884 whole entry, looked up): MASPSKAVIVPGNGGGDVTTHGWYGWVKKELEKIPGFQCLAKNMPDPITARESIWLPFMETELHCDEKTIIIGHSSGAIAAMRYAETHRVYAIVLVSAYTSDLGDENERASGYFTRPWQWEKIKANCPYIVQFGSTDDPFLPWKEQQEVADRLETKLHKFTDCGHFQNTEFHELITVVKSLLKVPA
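Measured by – fluorescence polarization · Test system – RBBP9 protein · Input – 2.5 µM RBBP9 dispensing solution, before mixing · Measure – percent inhibition from mP, scaled between DMSO and no-protein wells · Benchmarks – DMSO-treated enzyme wells and wells lacking RBBP9 · Times – preincubation 30 min plus labeling 45 min at 25 °C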
p47phox inh – blocks human p47phox regulatory protein of NADPH oxidases | P14598 | inhibition, % at 24.7 µM | AID 1274 | p47phox/p22phox peptide binding, fluorescence polarization, 2 h | 220,000 tested, 0.53% active;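 further: 0% = p47phox with labelled peptide and 100% = labelled peptide alone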
Target sequence (P14598 whole entry, looked up): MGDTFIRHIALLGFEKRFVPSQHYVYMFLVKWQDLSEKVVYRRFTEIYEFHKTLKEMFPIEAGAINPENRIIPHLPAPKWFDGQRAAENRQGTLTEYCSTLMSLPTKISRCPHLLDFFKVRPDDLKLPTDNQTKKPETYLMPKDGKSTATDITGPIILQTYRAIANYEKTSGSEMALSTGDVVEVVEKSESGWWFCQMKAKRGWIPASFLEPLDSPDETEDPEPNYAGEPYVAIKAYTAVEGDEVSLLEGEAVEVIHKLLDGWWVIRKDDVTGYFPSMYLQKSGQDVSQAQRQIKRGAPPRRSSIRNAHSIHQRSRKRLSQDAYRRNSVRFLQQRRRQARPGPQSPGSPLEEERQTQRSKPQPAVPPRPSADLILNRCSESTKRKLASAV
* hit, by the source's call; nt = no result shown; ! = a repeat was not active; [ ] = dose if it differs, or a comment.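 How the source made its calls, unless noted: active means inhibition above about 30% (limit read from the data); inactive means the rest.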

SMILES	EBV gp42 block	14-3-3 Bad PPI	eIF4E 4G PPI	WT yeast gro inh	RBBP9 inh	p47phox inh
O=C1C2C3C=CC(C2C(=O)N1c1ccccc1O)C1C2C(=O)N(c4ccccc4O)C(=O)C2C31 (stereo not drawn)	-5.8	-16.4	1.3	-11.2	-13.7	-3.7
O=C(Nc1ccccc1)Nc1ccc(Cl)c([N+](=O)[O-])c1	10.6	0.4	2.6	82.4*	-16.4	-32.4
C/C(CC(C)(C)C1CCCCC1)=N\NC(N)=S	-3.5	1.9	-9.9	63.7	-5.2	-9.3
CN1c2ccccc2C(C)(C)C12C=Nc1c(ccc3ccccc13)O2 (stereo not drawn)	-14.4	3.1	6.6	24.7	-5.1	-31.2
CC(C)N(C(=S)NC1CC2CCC1C2)c1ccccc1 (stereo not drawn)	3.5	-22.7	3.9	64.6*	-6.3	-11.8
O=[N+]([O-])c1cc(CN2CCOCC2)c2cccnc2c1O	87.3*	17.2	33.2*	-13.2	-2.9	0.2
CCSc1nnc(-c2ccccc2NC(=O)CC)c(=O)[nH]1	-11.4	4.1	1.4	-5.7	6.1	-14.2
CC(C)C(c1nnnn1C(C)(C)C)N1CCC(Cc2ccccc2)CC1 (stereo not drawn)	-16.5	-7.5	-2.0	72.6*	2.4	-38.4
COc1ccc2c(C)nc(Nc3nc(C)c(C)c(=O)[nH]3)nc2c1	-4.0	5.3	2.7	62.4*	8.2	-4.6
CCOC(=O)C1=C(C)OC(N)=C(C#N)C1c1cc(C)sc1C (stereo not drawn)	-1.5	-1.4	6.8	13.1	-2.8	-12.5
O=C(NCCC1=CCCCC1)c1cc(-c2ccncc2)nc2ccccc12	-11.3	-9.4	6.7	-1.1	-5.6	-0.6
O=C(CN1CCC(NC(=O)c2ccccc2)CC1)NCc1ccccc1F	-15.8	-4.6	-3.8	18.5	0.1	-11.8
c1ccc(-c2ccc(C(c3ccccc3)n3ccnc3)cc2)cc1 (stereo not drawn)	-3.0	-1.6	9.2	73.4*!	1.8	0.2
Cc1nn(-c2ccccc2)c(N)c1-c1ccccc1	-13.0	-9.1	0.8	4.9	-1.2	1.8
COC(=O)c1cn(C(=O)c2ccc(C)cc2C)c2ccccc12	1.2	-6.0	-1.5	60.5*	5.9	0.9
CCN1CCN(Cc2ccc(NC(=O)c3ccc(C)c(NC(=O)c4cc(-c5ccc(Br)cc5)n[nH]4)c3)cc2C(F)(F)F)CC1	-15.5	-16.7	17.5	nt	nt	63.4*
CCCCCCCCCCCCCCCCn1cc[n+](CC(C)=O)c1	6.6	98.4*	68.4*	97.9	-4.5	96.4*
Cc1cc(=O)c(C(=O)O)nn1-c1ccc(Cl)cc1	-2.2	14.9	-13.9	nt	2.3	5.9
Cc1ccc(CSc2ncnc3c2cnn3Cc2ccccc2)cc1C	-8.8	1.6	2.3	28.2	1.0	-3.7
O=C(NC1CCCCCCC1)c1ccc2c(c1)OCO2	-13.2	4.6	32.1*	4.4	-6.8	6.7
CCOC(=O)c1c(CN2CCN(C)CC2)oc2ccc(OC)cc12	-11.6	78.6*	18.3	-1.4	-4.5	1.7
Cc1ccc(O)c(C(=O)/C=C/c2ccc3c(c2)OCCO3)c1	-3.8	4.5	1.0	59.7*	-0.8	-1.5
COc1ccc(N2C(=O)C3C(C2=O)C(C(=O)c2ccc(Cl)cc2)N2CCCC32)cc1 (stereo not drawn)	-7.7	1.1	4.5	nt	-7.1	-15.2
N#C/C(=C\c1sc(N2CCOCC2)nc1-c1ccccc1)C(=O)Nc1cccc2ccccc12	136.9*	-5.0	45.4*	7.1	-7.2	-30.4
Cc1onc(-c2ccccc2)c1C(=O)NCC(O)c1ccccc1 (stereo not drawn)	-10.8	0.9	0.7	nt	-8.2	-16.6
SMILES	EBV gp42 block	14-3-3 Bad PPI	eIF4E 4G PPI	WT yeast gro inh	RBBP9 inh	p47phox inh
CN1CCN(CC(=O)N2CCn3c4c(c5cc(C6CCCCC6)ccc53)CCCC42)CC1 (stereo not drawn)	-17.3	58.0	-6.2	97.2	-9.9	31.4*
COc1cc(C=O)ccc1Oc1nc(Nc2ccc(F)cc2F)nc(N2CCOCC2)n1	10.3	3.5	3.0	15.1	-8.4	-7.1
CC1(C)CC(=O)N(Cc2ccccc2)C(=O)C1	-2.3	-4.8	7.2	6.2	-9.1	-5.5
O=C(Cn1c(O)c(/C=C2\C=Nc3ccc(Br)cc32)sc1=O)N1CCCC1	-10.6	5.4	-1.2	15.2	-0.6	39.0*
Cc1ccc(Sc2ncnc3onc(C)c23)c(C)c1	-1.6	-18.3	-0.1	60.6*	-5.6	-6.5
Cc1nc(N2CCCCC2)nc(N2CCCCC2)c1C=O	-10.7	-3.6	0.1	2.4	-3.1	nt
Cc1nc2ccccc2nc(=O)c1NNc1ccccc1	11.0	-7.6	5.2	3.0	4.9	74.3*
O=C(CSc1nc(C2CCCCC2)n(-c2ccccc2)n1)NCCN1C(=O)CSC1=O	2.3	19.0	-2.3	-4.2	-0.9	1.4
CSc1cccc(NC(=S)N(Cc2ccc(C)cc2)Cc2cccnc2)c1	-1.8	-12.7	87.1*	67.5*	-17.0	-13.1
CCc1nnc(NC(=O)c2ccc(S(=O)(=O)N3CCCc4ccccc43)cc2)o1	5.9	-7.2	5.8	69.9*	-1.6	-0.1
Cc1cccc(-c2n[nH]c(=S)n2Cc2ccccc2)c1	-1.4	-24.7	-2.0	72.0*	-9.0	-5.0
COc1cccc2[nH]c3c(Cl)ncnc3c12	-6.1	5.0	4.5	-6.5	-5.1	1.1
CC(=O)N1N=C(c2ccccc2OC(=O)/C=C/c2ccccc2)CC1c1ccccc1 (stereo not drawn)	0.7	-3.9	1.3	nt	-1.7	-10.8
Cc1ccc(C)c(S(=O)(=O)C(C#N)c2nc3ccccc3nc2N2CCCC2)c1 (stereo not drawn)	110.3*	21.6	6.7	13.3	2.7	-0.9
COc1ccc(OC)c(S(=O)(=O)Nc2ccc(F)cc2)c1	-17.4	nt	nt	-3.6	-6.6	10.1
CC(C)NC(=O)c1cc(-c2cccs2)on1	0.7	70.8*	1.2	-10.8	0.9	-8.0
COC(=O)c1cn(C(=O)OC)c2ccccc12	-12.3	-13.3	0.1	66.3*	7.2	10.2
c1ccc(CSc2nc3ncncc3[nH]2)cc1	-10.4	4.1	2.0	nt	-16.0	-3.2
O=C(/C=C/c1ccc(Br)cc1)c1ccc(NC(=O)c2ccco2)cc1	-7.8	76.5*[fluorescence artefact?]	0.7	28.6	-16.4	-1.4
CCN(CC)C1=NS(=O)(=O)c2cc([N+](=O)[O-])ccc21	-10.0	-1.2	4.6	-16.3	1.1	56.4*
CC(=O)Oc1ccc(N(C(C)=O)S(=O)(=O)c2cccs2)cc1	-28.5	5.6	2.8	66.2*	6.9	-7.0
CC(C)(Oc1ccc(Cl)cc1)C(=O)OCC(=O)Nc1ncc(Cl)cc1Cl	-5.8	87.9*	-2.6	22.8	-2.8	-21.0
CCCC1C2C(=O)N(c3cccc(C)c3)C(=O)C2ON1c1ccccc1 (stereo not drawn)	-10.4	-3.3	0.6	nt	-12.8	-5.2
